Key:
[1] = Cytotoxicity against african green monkey Vero cells after 3 days by MTS assay; type: cell-based; settings: chlorocebus sabaeus
How it was run: (§1)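 Uninfected cultures in the antiviral-assay setup were exposed to serial compound dilutions for three days at 37 °C. Viability was read by the MTS method. CC50, the concentration inhibiting cell proliferation by 50%, was obtained by linear interpolation; mean ± SD of at least three independent experiments.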

[2] = Cytotoxicity against human MRC5 cells after 3 days by MTS assay; type: cell-based; how it was run: as §1
[3] = Cytotoxicity against human HeLa cells after 3 days by MTS assay; type: cell-based; how it was run: as §1
[4] = Cytotoxicity against african green monkey Vero cells after 3 days by Cell titer glo luminescent assay; type: cell-based; settings: chlorocebus sabaeus
How it was run: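 Uninfected Vero cells were incubated with serial compound dilutions for three days at 37 °C, using the same setup as the antiviral assay. Survival was measured with the CellTiter-Glo luminescent viability assay. CC50 (50% inhibition of proliferation) was determined by linear interpolation; mean ± SD of at least three independent experiments.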

Coxsackievirus B3 = assay: Antiviral activity against Coxsackievirus B3 infected in african green monkey Vero cells assessed as reduction of virus-induced cytopathic effect after 3 days by MTS assay; type: functional, organism-based; settings: Enterovirus B, 72 h
How it was run: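 CPE-reduction assay in confluent Vero cells. Serial compound dilutions and 100 CCID50 of CVB3 were added, then incubated 3 days at 37 °C until complete CPE in the virus control. Optical density after MTS/PMS was read at 498 nm relative to uninfected untreated cells. EC50 was interpolated linearly; mean ± SD of at least three independent experiments.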

[5] = Antiviral activity against Enterovirus 71 BrCr infected in human RD cells assessed as reduction of virus induced cytopathic effect after 3 days by MTS assay; type: functional, cell-based, Human enterovirus 71 (strain BRCR); settings: Enterovirus A, 72 h
How it was run: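 Virus was cultured in RD cells at 37 °C. Confluent cells were given serial compound dilutions with 100 CCID50 of virus for 3 days, until complete CPE in untreated infected controls. Cell viability was measured by MTS/PMS absorbance at 498 nm. EC50 was derived by linear interpolation; mean ± SD of at least three independent experiments.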

rhinovirus A2 = assay: Antiviral activity against Rhinovirus 2 infected in human HeLa-R cells assessed as reduction of virus induced cytopathic effect after 3 days by MTS assay; type: functional, organism-based; settings: Rhinovirus A, 72 h
How it was run: (§2)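 Rhinoviruses were cultured in HeLa R cells at 35 °C. Confluent cells received serial compound dilutions and 100 CCID50 of virus until complete CPE developed in the virus control. Survival was quantified by MTS/PMS at 498 nm versus uninfected compound-free cells. EC50 was calculated by linear interpolation; mean ± SD of at least three independent experiments.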

[6] = Antiviral activity against Echovirus 11 Gregory assessed as reduction of virus-induced cytopathic effect after 3 days by MTS assay; type: functional, Echovirus 11 (strain Gregory)
How it was run: (§3)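 Confluent MRC-5 monolayers received serial compound dilutions plus 100 CCID50 of virus and were incubated 3 days at 37 °C, until full CPE appeared in the untreated virus control. Viability was read by MTS/PMS at 498 nm and compared with uninfected, compound-free cells. EC50 (50% CPE inhibition) was obtained by linear interpolation; mean ± SD of at least three independent experiments.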

[7] = Antiviral activity against Coxsackie virus A21 Coe infected in human MRC5 cells assessed as reduction of virus induced cytopathic effect after 3 days by MTS assay; type: functional, cell-based, Human coxsackievirus A21 (strain Coe); settings: Enterovirus C, MRC5, 72 h
How it was run: (§4)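 Confluent MRC-5 monolayers were cultured at 37 °C and given serial compound dilutions plus 100 CCID₅₀ virus. EC₅₀ (50% CPE inhibition) was found by linear interpolation. Values are the mean ± SD of at least three independent experiments.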

Coxsackievirus A24 = assay: Antiviral activity against Coxsackie virus A24 infected in human MRC5 cells assessed as reduction of virus induced cytopathic effect after 3 days by MTS assay; type: functional, organism-based; settings: Enterovirus C, MRC5, 72 h; how it was run: as §4
[8] = Antiviral activity against Coxsackievirus A16 G10 infected in human MRC5 cells assessed as reduction of virus induced cytopathic effect after 3 days by MTS assay; type: functional, cell-based, Human coxsackievirus A16 (strain G-10); settings: Enterovirus A, MRC5, 72 h; how it was run: as §3
rhinovirus B14 = assay: Antiviral activity against Rhinovirus 14 infected in human HeLa-R cells assessed as reduction of virus induced cytopathic effect after 3 days by MTS assay; type: functional, organism-based; settings: Rhinovirus B, 72 h; how it was run: as §2
Poliovirus 1 = assay: Antiviral activity against Poliovirus1 sabin infected in Vero cells assessed as reduction of virus induced cytopathic effect after 3 days by MTS assay; type: functional, cell-based; settings: Enterovirus C, 72 h
How it was run: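 Vero cells were grown to confluence at 37 °C and then given serial compound dilutions together with 100 CCID₅₀ virus. After 3 days, once virus controls reached full CPE, cell viability was measured by MTS/PMS as absorbance at 498 nm, relative to uninfected untreated wells. EC₅₀ was interpolated linearly as the concentration giving 50% CPE inhibition. Results are the mean ± SD of three or more independent experiments.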

[9] = Antiviral activity against Echovirus 9 Hill assessed as reduction of virus-induced cytopathic effect after 3 days by MTS assay; type: functional, Echovirus 9 (strain Hill); how it was run: as §3

Row | Structure (SMILES) | CC50 at 72 h [1] [µM] | EC50 (Coxsackievirus B3) [µM] | EC90 (Coxsackievirus B3) [µM] | other results
1 | OCc1cccc(-n2cnc3c(Cl)ncnc32)c1 | > 100 | 14.2 | 30 | CC50 at 72 h [2]: 229 µM; CC50 at 72 h [3]: 175 µM; CC50 at 72 h [4]: 200 µM
2 | Cc1ncnc2c1ncn2-c1cccc(CO)c1 | > 100 | > 100 | – | –
3 | CC(C)COc1ccc(-n2cnc3c(Cl)ncnc32)cc1 | > 100 | > 100 | – | –
4 | CC(=O)c1cccc(-n2nnc3c(Cl)ncnc32)c1 | 44 | > 44 | – | –
5 | Cc1nc(Cl)c2ncn(-c3cccc(C(C)(C)O)c3)c2n1 | > 100 | 8 | 7.4 | CC50 at 72 h [2]: > 250 µM; CC50 at 72 h [3]: > 250 µM; CC50 at 72 h [4]: > 250 µM
6 | COc1cccc(Cn2cnc3ncnc(Cl)c32)c1 | > 100 | 75 | > 100 | –
7 | O=C(c1ccccc1)c1ccc(-n2cnc3c(Cl)ncnc32)cc1 | > 100 | 67 | 85 | –
8 | CC(=O)c1cc(-n2cnc3c(Cl)ncnc32)ccc1F | > 100 | 9.3 | 15 | –
9 | Clc1ncnc2c1ncn2-c1ccc2c(c1)OCO2 | > 100 | > 100 | – | –
10 | CNc1ncnc2c1ncn2-c1cccc(CO)c1 | > 100 | > 100 | – | –
11 | OCc1ccc(-n2cnc3c(Cl)ncnc32)cc1 | > 100 | 11 | 20 | –
12 | CC(=O)c1cccc(-n2cnc3c(Cl)ncnc32)c1 | > 100 | 7.3 | 9.1 | EC50 [5]: > 100 µM; EC50 (rhinovirus A2): > 100 µM; EC50 [6]: > 100 µM; EC50 [7]: 4.5 µM; EC50 (Coxsackievirus A24): 2.7 µM; EC50 [8]: 2.7 µM; EC50 (rhinovirus B14): > 100 µM; EC50 (Poliovirus 1): > 100 µM; CC50 at 72 h [2]: 238 µM; EC50 [9]: 3.3 µM; CC50 at 72 h [3]: 144 µM; CC50 at 72 h [4]: > 250 µM
13 | Nc1nc(Cl)c2ncn(-c3cccc(CO)c3)c2n1 | > 100 | 17 | 25 | –
14 | COc1ccc(C(C)=O)cc1-n1cnc2c(Cl)nc(C)nc21 | > 100 | > 100 | – | –
15 | OCc1cccc(-n2cnc3c(Br)ncnc32)c1 | > 100 | 22 | 29 | –
16 | CC(=O)c1cccc(Nc2ncnc(Cl)c2N)c1 | > 100 | > 100 | – | –
17 | CC(=O)c1cccc(Nc2nc(C)nc(Cl)c2N)c1 | > 100 | > 100 | – | –
18 | CC(=O)c1cccc(-n2c(C)nc3c(Cl)ncnc32)c1 | > 100 | 12.2 | 22 | –

Row | Structure (SMILES) | CC50 at 72 h [1] [µM] | EC50 (Coxsackievirus B3) [µM] | EC90 (Coxsackievirus B3) [µM] | other results
19 | CC(=O)c1cccc(-n2cnc3c(Cl)nc(C)nc32)c1 | > 100 | 8.7 | 14 | –
20 | CC(=O)c1cccc(-n2c(C)nc3c(Cl)nc(C)nc32)c1 | > 100 | 11 | 15 | –
21 | CC(=O)c1cccc(-n2c(=O)[nH]c3c(Cl)ncnc32)c1 | > 100 | 9.3 | 18 | –
22 | OCc1cccc(-n2cnc3c(Cl)nc(Cl)nc32)c1 | 8.8 | > 8.8 | – | –
23 | OCc1cccc(-n2cnc3cncnc32)c1 | > 100 | > 100 | – | –
24 | CC(=O)c1ccc(-n2cnc3c(Cl)ncnc32)cc1 | > 100 | 35.3 | 51 | –
25 | COC(=O)c1cccc(-n2cnc3c(Cl)ncnc32)c1 | > 100 | 11.1 | 22 | –
26 | CC(=O)c1cccc(-n2c(=O)[nH]c3c(Cl)nc(C)nc32)c1 | > 100 | 6.7 | 10 | CC50 at 72 h [2]: > 250 µM; CC50 at 72 h [3]: > 250 µM; CC50 at 72 h [4]: > 250 µM
27 | COc1ncnc2c1ncn2-c1cccc(CO)c1 | > 100 | > 100 | – | –
28 | COc1cccc(Cn2cnc3c(Cl)ncnc32)c1 | > 100 | 53 | 70 | –
29 | COc1ccc(C(C)=O)cc1-n1cnc2c(Cl)ncnc21 | > 100 | > 57 | – | –
30 | Cc1nc(Cl)c2[nH]c(=O)n(-c3cccc(C(C)(C)O)c3)c2n1 | > 100 | 22 | 29 | –
31 | OCc1cccc(-n2cnc3c(O)ncnc32)c1 | > 100 | > 100 | – | –
32 | CC(=O)c1cccc(-n2nnc3c(Cl)nc(C)nc32)c1 | 44 | > 44 | – | –
33 | CC(C)COc1cccc(-n2cnc3c(Cl)ncnc32)c1 | > 100 | 29 | > 100 | –
34 | COc1cccc(-n2cnc3c(Cl)ncnc32)c1 | > 100 | 12 | 22 | –
35 | Fc1cccc(F)c1[C@@H]1SCc2nc3cc(C(F)(F)F)ccc3n21 | > 100 | 1.2 | – | –
36 | CC(C)S(=O)(=O)n1c(N)nc2ccc(/C(=N/O)c3ccccc3)cc21 [ENVIROXIME] | > 100 | 0.7 | – | –

— ChEMBL document CHEMBL1156769, “9-Arylpurines as a novel class of enterovirus inhibitors” (J Med Chem, 2010)
